In PMC4002258 (Biochimica et biophysica acta, 2013):
Several values for one entry are separate records, joined by “and”; a condition that tells them apart may be missing. Identical values can stand only once. Marks after values point to notes of the source that are not given here.

What was measured:
Format in all cases: biochemical
[1] = target: human recombinant core 1 β1,3-Gal-transferase (C1GalT) (Homo sapiens, UniProt Q9NS00); assay: C1GalT glycosyltransferase assay; settings: for C1GalT activity (%): acceptor substrate 0.5 mM, 0.5 mM GalNAcα-Bn set to 100%
[2] = target: T1, human recombinant core 3 β1,3-GlcNAc-transferase (C3GnT) (Homo sapiens, UniProt Q6ZMB0); assay: C3GnT glycosyltransferase assay; settings: for C3GnT activity (%): acceptor substrate 0.5 mM, 0.5 mM GalNAcα-Bn set to 100%; for Vmax / Km: C3GnT; for Vmax: acceptor substrate; for Km: apparent KM for acceptor substrate
T1 sequence (Q6ZMB0 32-384 limits assumed): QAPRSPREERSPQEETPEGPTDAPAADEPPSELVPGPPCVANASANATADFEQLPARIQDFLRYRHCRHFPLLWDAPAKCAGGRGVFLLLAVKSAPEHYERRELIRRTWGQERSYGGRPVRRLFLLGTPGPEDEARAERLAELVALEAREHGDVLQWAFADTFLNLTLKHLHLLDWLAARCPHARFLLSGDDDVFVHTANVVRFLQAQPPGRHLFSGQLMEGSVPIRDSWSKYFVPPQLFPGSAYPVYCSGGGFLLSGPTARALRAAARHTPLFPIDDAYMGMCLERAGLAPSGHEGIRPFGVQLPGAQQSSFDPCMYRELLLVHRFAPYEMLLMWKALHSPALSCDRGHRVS

[3] = target: T2, human recombinant core 2 β1,6-GlcNAc-transferase (C2GnT1) (Homo sapiens, UniProt Q02742); assay: C2GnT1 glycosyltransferase assay; settings: for C2GnT1 activity (%): acceptor substrate 0.5 mM, 0.5 mM Galβ1–3GalNAcα-pnp set to 100%
T2 sequence (Q02742 33-428 limits assumed): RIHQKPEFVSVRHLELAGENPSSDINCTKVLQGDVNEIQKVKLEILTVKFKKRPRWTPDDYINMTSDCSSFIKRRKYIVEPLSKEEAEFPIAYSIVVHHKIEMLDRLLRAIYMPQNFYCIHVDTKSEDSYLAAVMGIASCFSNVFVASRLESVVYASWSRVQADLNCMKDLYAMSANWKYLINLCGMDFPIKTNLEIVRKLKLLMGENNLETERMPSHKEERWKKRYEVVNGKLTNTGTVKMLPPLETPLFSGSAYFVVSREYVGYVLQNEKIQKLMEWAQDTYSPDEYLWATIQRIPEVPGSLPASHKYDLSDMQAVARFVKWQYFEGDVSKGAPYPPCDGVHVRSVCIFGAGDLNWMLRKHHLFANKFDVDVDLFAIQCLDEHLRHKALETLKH

[4] = target: T3, human recombinant core 2/4 β1,6-GlcNAc-transferase (C2GnT2) (Homo sapiens, UniProt O95395); settings: for C2GnT2 activity (%): acceptor substrate 0.5 mM, 0.5 mM Galβ1–3GalNAcα-pnp set to 100%
T3 sequence (O95395 27-438): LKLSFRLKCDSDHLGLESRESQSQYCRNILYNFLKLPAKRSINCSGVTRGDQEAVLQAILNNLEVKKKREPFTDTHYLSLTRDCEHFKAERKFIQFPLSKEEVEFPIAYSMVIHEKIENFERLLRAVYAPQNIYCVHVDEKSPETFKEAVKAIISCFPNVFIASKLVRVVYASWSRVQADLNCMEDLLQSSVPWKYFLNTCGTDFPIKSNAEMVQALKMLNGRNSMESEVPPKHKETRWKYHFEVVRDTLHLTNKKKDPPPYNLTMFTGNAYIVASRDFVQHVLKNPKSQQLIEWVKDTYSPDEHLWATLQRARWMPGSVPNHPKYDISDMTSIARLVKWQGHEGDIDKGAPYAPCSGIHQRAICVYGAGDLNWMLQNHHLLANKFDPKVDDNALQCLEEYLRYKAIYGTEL

[5] = target: T1, human recombinant core 3 β1,3-GlcNAc-transferase (C3GnT); assay: Inhibition of C3GnT; settings: inhibitor 0.5 mM, 0.5 mM GalNAcα-Bn acceptor
How it was run: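 His-tagged human C3GnT from Sf9 cells, Ni2+-NTA purified, 0.003 mg protein per assay. Inhibitor at acceptor concentration unless indicated. Incubated 1 h at 37 °C, then cold-water stop. AG1×8 anion exchange; eluate counted by scintillation.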

[6] = target: T2, human recombinant core 2 β1,6-GlcNAc-transferase (C2GnT1); assay: Inhibition of C2GnT1; settings: inhibitor 0.5 mM, 0.5 mM Galβ1–3GalNAcα-pnp acceptor

Chain of human recombinant core 1 β1,3-Gal-transferase (C1GalT) (Q9NS00 30-363 limits assumed): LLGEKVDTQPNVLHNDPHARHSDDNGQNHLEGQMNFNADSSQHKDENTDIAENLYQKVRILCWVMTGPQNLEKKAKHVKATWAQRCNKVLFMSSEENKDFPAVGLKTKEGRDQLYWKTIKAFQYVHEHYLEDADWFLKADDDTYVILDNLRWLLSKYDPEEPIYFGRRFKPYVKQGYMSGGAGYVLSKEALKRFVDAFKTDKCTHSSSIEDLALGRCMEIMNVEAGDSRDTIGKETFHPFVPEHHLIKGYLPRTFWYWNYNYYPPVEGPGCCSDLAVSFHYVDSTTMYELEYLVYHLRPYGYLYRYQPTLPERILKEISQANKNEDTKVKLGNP

Compound	C1GalT activity (%) [1]	C3GnT activity (%) [2]	other results
Ac-GHA-(GalNAcα)TSLPVTG-NH2	564%	22%	
TTTV-(GalNAcα)TPTPTG	270%	10%	
CC(=O)N[C@H]1[C@@H](OCc2ccccc2)O[C@H](CO[C@@H]2O[C@H](CO)[C@@H](F)[C@H](O)[C@H]2NC(C)=O)[C@H](O)[C@@H]1O [4-F-4-Deoxy-GlcNAcβ1–6-GalNAcα-Bn]	88%	<1%	
CC(=O)N[C@H]1[C@@H](OCc2ccccc2)O[C@H](C)[C@H](O)[C@@H]1O[C@@H]1O[C@H](CO)[C@H](O)[C@H](O)[C@H]1O [Galβ1–3(6-deoxy)GalNAcα-Bn]	<1%	<1%	C2GnT1 activity (%) [3]: <1%; C2GnT2 activity (%) [4]: <1%
[Cl][Mn][Cl] [Mn^2+, MnCl2]			C1GalT activity with cofactor/additive ([1]; 12.5 mM metal ion or EDTA, Mn2+ taken as 100%): 100%; EC50 ([1]; read-out: MnCl2 concentration for half-maximal C1GalT activity): 250 µM; reduction of C2GnT1 activity ([3]; 12.5 mM in the assay): 61%; reduction of C2GnT2 activity ([4]; 12.5 mM in the assay, core 1 or core 3 substrates): 83–85%
CC(=O)N[C@H]1[C@H](OC[C@H]2O[C@H](Oc3ccccc3[N+](=O)[O-])[C@H](NC(C)=O)[C@@H](O)[C@H]2O)O[C@H](CO)[C@@H](O[C@@H]2O[C@H](CO)[C@H](O)[C@H](O)[C@H]2O)[C@@H]1O [Galβ1–4GlcNAcβ1–6GalNAcα-onp]	38%	<1%	
[2H]C([2H])([2H])O[C@@H]1O[C@H](CO[C@@H]2O[C@H](CO)[C@@H](O)[C@H](O)[C@H]2NC(C)=O)[C@H](O)[C@H](O)[C@H]1O [GlcNAcβ1–6-Galβ-OCD3]	<1%	<1%	
CC(=O)N[C@H]1[C@@H](Oc2ccc([N+](=O)[O-])cc2)O[C@H](CO)[C@H](O)[C@@H]1O [GalNAcα-pnp]	204%	88%	
Ac-V-(GalNAcα)TP-NH2	71%	36%	
CC(=O)N[C@H]1[C@@H](OCc2ccccc2)O[C@H](CO[C@@H]2O[C@H](CO)[C@@H](O)[C@H](O)[C@H]2NC(C)=O)[C@H](O)[C@@H]1O [GlcNAcβ1–6-GalNAcα-Bn]	74%	<1%	C2GnT1 activity (%) [3]: <1%; C2GnT2 activity (%) [4]: <1%
TT-(GalNAcα)TVTPTPTG	99%	8%	
AHGVT-(GalNAcα)SAPDTRPAPGSTAPPA	39%	15%	C2GnT1 activity (%) [3]: <1%; C2GnT2 activity (%) [4]: <1%
CCCC(=O)N[C@H]1[C@@H](OCc2ccccc2)O[C@H](CO)[C@H](O)[C@@H]1O [2-N-Butyryl-GalNα-Bn, benzyl 2-butanamido-2-deoxy-α-D-galactoside]	<1%	<1%	C2GnT1 activity (%) [3]: <1%; C2GnT2 activity (%) [4]: <1%; C3GnT Inhibition (%) [5]: did not inhibit; C2GnT1 Inhibition (%) [6]: did not inhibit
CCC(=O)N[C@H]1[C@@H](OCc2ccccc2)O[C@H](CO)[C@H](O)[C@@H]1O [2-N-Propionyl-GalNα-Bn]	60%	62%	
CC(=O)N[C@H]1[C@@H](Oc2ccccc2)O[C@H](CO)[C@H](O)[C@@H]1O [GalNAcα-phenyl]	181%	37%	
CC(=O)NC1C(OP(=O)(O)OP(=O)(O)OCCCCCCCCCCCOc2ccccc2)OC(CO)C(O)C1O (stereo not shown) [GalNAcα-O-PO3-PO3-(CH2)11-O-Ph]	<1%	<1%	
C=C(C)C1CC=C(CO[C@H]2O[C@H](CO)[C@H](O)[C@H](O)[C@H]2NC(C)=O)CC1 (stereo partly shown) [GalNAcα-perillyl]	102%	153%	Vmax [2]: 0.4 µmol/h/mg and 0.40 µmol/h/mg; Km [2]: 300 µM

Compound	C1GalT activity (%) [1]	C3GnT activity (%) [2]	other results
CC(=O)N[C@H]1[C@@H](OCc2ccccc2)O[C@H](CO)C[C@@H]1O [4-Deoxy-GalNAcα-Bn]	<1%	<1%	
TE-(GlcNAcβ1–6GalNAcα)TTSHSTPG	<1%		C2GnT1 activity (%) [3]: <1%; C2GnT2 activity (%) [4]: <1%
OC[C@H]1O[C@H](OCc2ccccc2)C[C@@H](O)[C@H]1O [2-Deoxy-Galα-Bn]	<1%	<1%	
TTTVTP-(GalNAcα)TPTG	259%	5%	
CC(=O)N[C@H]1[C@H](OCc2ccccc2)O[C@H](CO)[C@@H](O[C@@H]2O[C@H](CO)[C@H](O)[C@H](O)[C@H]2NC(C)=O)[C@@H]1O [GalNAcβ1–4GlcNAcβ-Bn]	<1%	<1%	
CC(=O)N[C@H]1[C@@H](OCc2ccccc2)O[C@H](COCCCC2CO2)[C@H](O)[C@@H]1O (stereo partly shown) [6-O-(4,5-Anhydro)pentyl-GalNAcα-Bn]	191%	<1%	
CCCO[C@H]1[C@@H](O)[C@@H](CO)O[C@H](OCc2ccccc2)[C@@H]1NC(C)=O [3-O-Propyl-GalNAcα-Bn]	<1%	<1%	
CC(=O)N[C@H]1C(O)O[C@H](CO)[C@H](O)[C@@H]1O (stereo partly shown) [GalNAc, reference compound]	6%	<1%	
A-(GalNAcα)T		15%	
CCO[C@H]1[C@@H](O)[C@@H](CO)O[C@H](OCc2ccccc2)[C@@H]1NC(C)=O [3-O-Ethyl-GalNAcα-Bn]	<1%	<1%	
CC(=O)N[C@H]1[C@H](OC[C@H]2O[C@H](Oc3ccc4ccccc4c3)[C@H](O)[C@@H](O)[C@H]2O)O[C@H](CO)[C@@H](O[C@@H]2O[C@H](CO)[C@H](O)[C@H](O)[C@H]2O)[C@@H]1O [Galβ1–4GlcNAcβ1–6Galα-(2-naphthyl)]	<1%	<1%	
CC(=O)N[C@H]1[C@@H](OCc2ccccc2)O[C@H](CO)[C@H](O)[C@@H]1O [GalNAcα-Bn, reference compound]	100 ^a %	100 ^b %	Vmax ([1]; C1GalT, acceptor substrate): 0.14 µmol/h/mg; Km ([1]; C1GalT, apparent KM for acceptor substrate): 800 µM; Vmax [2]: 0.95 µmol/h/mg; Km [2]: 3000 µM; C2GnT1 activity (%) [3]: <1%; C2GnT2 activity (%) [4]: <1%
CC(=O)N[C@H]1[C@@H](OCc2ccccc2)O[C@H](CO[C@@H]2O[C@H](CO)[C@@H](O[C@@H]3O[C@H](CO)[C@H](O)[C@H](O)[C@H]3O)[C@H](O)[C@H]2O)[C@H](O)[C@@H]1O [Galβ1–4Glcβ1–6GalNAcα-Bn]	63%	<1%	
CC(=O)N[C@@H]1C[C@@H](O)[C@@H](CO)O[C@@H]1OCc1ccccc1 [3-Deoxy-GalNAcα-Bn]	<1%	<1%	C2GnT1 activity (%) [3]: <1%; C2GnT2 activity (%) [4]: <1%
CC(=O)N[C@H]1[C@@H](OCc2ccccc2)O[C@H](CO[C@@H]2O[C@H](CO)[C@H](O)[C@H](O)[C@H]2O)[C@H](O)[C@@H]1O [Galβ1–6GalNAcα-Bn]	30%	<1%	
CC(=O)N[C@H]1[C@@H](OCc2ccccc2)O[C@H](C)[C@H](O)[C@@H]1O [6-Deoxy-GalNAcα-Bn]	68%	<1%	
